Measurements: article PMC10422108 (Journal of Pharmaceutical Analysis, 2023)

Columns and labels:
[1] = test system: CTL1, OCT1 and OCT2 in LLC cells; test: PTX-R uptake assay with transporter inhibitors; format: cell-based, mouse; details: 100 μmol/L HC-3, 60 μmol/L quinidine or 60 μmol/L cimetidine, 10 min
Summary of the method: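 LLC cells seeded at 2 × 10^5 cells/mL, grown 48 h, PBS-washed. Preincubated 20 min with inhibitor or PBS, then 4.5 μmol/L test compound ± inhibitor for 10 min. Stopped by three cold PBS washes; lysed 30 min in cold MeOH/0.1% FA containing 100 ng/mL docetaxel internal standard. Extract dried, reconstituted in ACN:H2O 1:9, quantified by LC-MS/MS (MRM).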

Lewis lung cancer (LLC) = test: Antitumor activity in Lewis lung cancer; format: in vivo, C57BL/6J male mice; details: LLC mice; PTX 25 mg/kg; PTX-R 14.4, 28.8, 57.6 mg/kg; 11 day; versus control

CC(=O)O[C@H]1C(=O)[C@@]2(C)[C@H]([C@H](OC(=O)c3ccccc3)[C@]3(O)C[C@H](OC(=O)[C@H](O)[C@@H](NC(=O)c4ccccc4)c4ccccc4)C(C)=C1C3(C)C)[C@]1(OC(C)=O)CO[C@@H]1C[C@@H]2O [PTX, paclitaxel]
cellular uptake in presence of transporter inhibitors [1]: no influence on PTX transport | indices of the spleen and thymus (Lewis lung cancer (LLC)): notably reduced
